Shown are actives, neighbours in structure and some others; about 1.9% of the full set was active somewhere.
TbMetRS inhib – Trypanosoma brucei MetRS inhibition; purified T. brucei MetRS, ATP depletion, Kinase-Glo luminescence; inhibition, % at 11.9 µM; hit rate 0.4% among 360,000;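 active means inhibition above a per-plate cutoff of the control wells' mean inhibition plus 3 SD, cut at about 5.5% in these data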;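 further: 0% = DMSO wells median and 100% = median of wells with control inhibitor compound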
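Test system – parasite MetRS enzyme · Reagent – substrates ATP, L-methionine and bulk Escherichia coli tRNA · Doses – 11.9 µM compound single dose, 0.9% DMSO · Times – 15 min enzyme-compound preincubation, 2 h reaction, 10 min detection, 25 °C · Signal – Kinase-Glo luminescence, ATP depletion format · Controls – DMSO-only wells as low control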
Pemphigus Ab inh – blocks pemphigus antibody binding to human desmoglein-3; DSG3-coupled beads, scFv-anti-DSG3-GFP binding, flow cytometry; active compounds read low; AID 588358; P32926; hit rate 0.48% among 310,000; binding (percent of control), % at 10 µM;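 active means binding more than 3 SD below its plate's average and above zero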;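 further: hits lower antibody fragment binding to DSG3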
Rce1 inh – yeast Ras-converting enzyme inhibition; yeast membranes, quenched prenylated peptide cleavage fluorescence; hit rate 0.27% among 290,000; AID 2563; Q03530; calls only;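 active means fall in fluorescence gain of 50% or more versus controls, with final raw signal at or below 3038400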;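 further: plate controls were neutral control wells for no effect and wells lacking membranes for full effect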
core dimer inh – blocks dimerization of HCV core protein | TR-FRET GST/Flag-core106 dimerization, 1536-well | inhibition, % at 5 µM | hit rate 0.33% among 300,000;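 active means inhibition above the mean of all tested compounds plus 3 SD, set per screening campaign, cut at about 45% in these data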
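Assay system: tagged HCV core106 pair (GST and Flag); medium: KF-containing HEPES buffer, pH 7.45, DTT, CHAPS, BSA; also added: Eu donor and XL665 acceptor anti-tag antibodies; dosing: 5 µM single dose; timing: compound-protein-antibody incubation 4 h at 22.5 °C; signal: TR-FRET 671 and 617 nm emission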
NadD inh – inhibitors of Staphylococcus aureus NadD | purified NadD enzyme, colorimetric absorbance read-out | hit rate 0.78% among 360,000 | inhibition, % at 20 µM | AID 602399; in the data active means inhibition above about 26%
* = called active by the depositor; i = inactive; ? = inconclusive; . = no result given; + = active, no number.

SMILES	TbMetRS inhib	Pemphigus Ab inh	Rce1 inh	core dimer inh	NadD inh
Cc1ccc(S(=O)(=O)Nc2cc3c(C(=O)Nc4ccccc4)c(C)oc3c3ccccc23)cc1	0.2	88.9	i	50.1*	23.2
O=c1ccc2c(-c3ccccc3)c3ccc(O)cc3oc-2c1	-0.3	169.9	i	65.6*	9.4
C[C@@H]1NC(=O)[C@H](CCCN=C(N)N)NC(=O)c2cc([N+](=O)[O-])cc(I)c2NCCC[C@@H](C(N)=O)NC1=O	-0.3	102.2	i	-18.7	-9.9
O=C(/C=C/c1ccc(-c2cccc([N+](=O)[O-])c2)o1)N1CCOCC1	0.5	86.0*	i	-2.7	7.0
COc1ccccc1-c1nnc(SC/C(O)=C(\C#N)c2nc3ccccc3[nH]2)n1C1CCCCC1	0.6	.	i	24.0	22.3
O=C(O)C1Nc2c(Cl)cc(Cl)cc2C2C=CCC12 (configuration not stated)	-1.2	100.0	i	32.9	27.5
Cc1sc2ncn(CC(=O)NCCCN3CCC(C)CC3)c(=O)c2c1S(=O)(=O)N1CCC(C)CC1	-0.8	.	i	-1.2	-11.0
N=C1C(c2nc(-c3ccc(Br)cc3)cs2)=C(O)CN1NC(=O)c1ccc([N+](=O)[O-])cc1	0.3	88.9	i	52.8*	7.3
C/C(=N\Nc1nc(-c2cc(C)ccc2C)cs1)c1cc2ccccc2oc1=O	-0.6	102.7	i	57.0*	3.7
CC(=O)Nc1ccc(Cl)cc1C1COC(=O)C1=N (configuration not stated)	0.2	100.1	+	-5.6	-6.3
COc1cccc(N=Cc2ccc(O)cc2O)c1	-0.3	84.9*	i	17.8	17.2
Cc1cc(=O)oc2c3c(cc(OCC(=O)N4CCC[C@H]4C(=O)O)c12)OC(C)(C)CC3	0.3	96.9	?	-0.9	4.1
Cc1ccc(C(=O)CC2(O)C(=O)N(CN3CCOCC3)c3ccccc32)cc1 (configuration not stated)	-0.3	102.5	i	-9.8	1.4
CC(C)C(=O)Nc1c(-c2ccccc2F)c(=O)c2ccccc2n1C	-0.4	110.6	i	-12.5	1.1
Cc1ccc(NC(=O)Nc2cc(Cl)ccc2C2COC(=O)C2=N)cc1 (configuration not stated)	2.0	94.5	i	1.9	3.2
CCN1C(=O)[C@@H]2[C@@H](c3ccc(SC4CCCCC4)c(OC)c3)N3CCCC[C@@]3(C(=O)OC)[C@@H]2C1=O	0.1	122.5	.	.	5.8
Cc1ccc(NC(=O)COc2ccc(/C=N/NC(=O)CSCc3ccccc3)cc2)cc1	0.2	80.7*	i	7.4	-1.1
COc1ccc(C(=O)N/N=C(\C)c2ccc3c(c2)C2C=CCC2C(c2ccccc2)N3)cc1 (configuration not stated)	-1.0	72.2	.	67.1*	52.1*
Cn1c(SCc2cccc(F)c2)nnc1-c1cnccn1	-0.1	77.3*	i	1.9	-11.9
COCCOC(=O)c1c(NC(=O)CN2CCCc3ccccc32)sc(C(N)=O)c1C	-0.5	127.5	i	14.5	-3.3
CCOc1ccc(-c2nnc3ccc(SCC(=O)NCc4ccco4)nn23)cc1	-0.8	109.4	i	-2.8	7.8
CCN1/C(=C/c2ccc3cc(C)ccc3[n+]2C)Sc2ccc3sccc3c21	-0.7	3.0*	.	.	64.3*
C[C@H]1COc2c(N3CCN(C)CC3)c(F)cc3c(=O)c(C(=O)O)cn1c23	-0.4	93.3	+	0.0	7.6
Cc1ccc(N2C(=O)CC(Sc3ncccn3)C2=O)cc1C (configuration not stated)	-0.3	100.0	i	.	5.4
O=C(O)CSCC(=O)N1N=C2/C(=C/c3ccccc3)CCCC2C1c1ccccc1 (configuration not stated)	-1.1	114.8	.	10.0	6.3
SMILES	TbMetRS inhib	Pemphigus Ab inh	Rce1 inh	core dimer inh	NadD inh
NC(=O)N1N=C2/C(=C/c3ccccc3)CCCC2C1c1ccccc1 (configuration not stated)	0.1	?	+	15.9	1.0
CCN(CC)c1ccc(NC(=O)COc2ccccc2C#N)cc1S(=O)(=O)Nc1ccccc1OC	-0.2	82.3	i	-6.3	7.1
Cc1cc(-c2nc3c4c5c(sc4[nH]c(=O)n3n2)CCC5)c(C)o1	-1.0	69.8	i	55.4*	-1.3
CCOc1cc(C(=O)OCC(=O)Nc2ccc(SC(F)F)cc2)cc(OCC)c1OCC	0.0	113.5	i	-1.1	-5.9
O=C(Cc1ccc(Cl)cc1Cl)NC1CCCCCC1	-1.1	23.9*	i	-3.5	-2.6
Cc1ccc(S(=O)(=O)N2CCCOC2CNC(=O)C(=O)NCCc2ccco2)cc1 (configuration not stated)	-0.3	82.1*	.	.	3.1
Nc1c(Cl)cc(-c2csc(N3CCCC3c3nc4cc(Cl)c(Cl)cc4n3CCCO)n2)cc1Cl (configuration not stated)	-0.1	96.4	i	-71.3	14.0
O=C(Nc1ccc2oc(=O)ccc2c1)c1ccc(-c2ccccc2[N+](=O)[O-])o1	0.5	83.1*	i	0.2	-5.1
CCN(CC)S(=O)(=O)c1cc(C(=O)Nc2ccncc2)ccc1Cl	0.5	110.0	i	0.3	-1.6
Cc1ccc(OCC(=O)NC2CCS(=O)(=O)C2)c(C)c1 (configuration not stated)	-0.3	99.5	i	.	-0.2
S=c1[nH]cc(-c2ccccc2)n1-c1ccccc1Cl	-0.6	107.1	i	-6.6	8.5
O=C(Nc1cccc(S(=O)(=O)N2CCOCC2)c1)c1c2c(nc3ccccc13)CCC2	-0.6	94.3	i	74.2*	4.9
Cc1ccc(S(=O)(=O)NC(=O)c2cccc(Br)c2)cc1	-0.3	101.4	i	-2.1	-9.8
CC(=O)C1=C(O)CC(c2ccccc2)CC1=NCCc1c(C)[nH]c2ccc(C)cc12 (configuration not stated)	-1.2	-11.6*	i	9.3	0.6
O=C(Cn1cnc2c(OCc3ccccc3)ncnc21)NCCCc1ccccc1	-1.9	93.4	.	.	-5.3
O=C(COc1ccc(Cl)cc1)NCCN1CCCCC1	0.5	110.9	i	2.2	-3.7
O=C(Cc1ccc2c(c1)OCCO2)Nc1cccc(S(=O)(=O)N2CCOCC2)c1	0.0	114.1	.	.	-2.8
COc1cccc(CNC(=O)CSc2nnc3c(n2)[nH]c2ccc(OC)cc23)c1	1.0	.	i	2.5	2.4
CCOC(=O)C(=O)Cc1cccnn1	-0.1	47.2*	.	.	10.1
CC1CN(C(=O)COC(=O)/C=C/c2ccccc2)CC(C)O1 (configuration not stated)	-0.3	101.3	.	.	-1.0
CC(=O)Nc1ccc2sn(-c3ccccc3)c(=O)c2c1	-0.2	48.9*	.	.	18.9
O=C1/C(=C/C=C/c2ccco2)SC(=S)N1c1ccc(O)cc1	1.4	78.4*	i	74.0*	25.0
COc1ccc(N2C(=O)Cc3c2nc(N)c(C#N)c3N)cc1	-1.1	90.0	i	-0.3	-0.6
Cc1ccc(S(=O)(=O)N(C)c2ccc(C(=O)O)cc2)cc1	-1.1	101.8	i	4.3	-7.0
Cc1cc(C)c(S(=O)(=O)N2CCOC2CNC(=O)C(=O)NCCc2ccc(S(N)(=O)=O)cc2)c(C)c1 (configuration not stated)	-0.7	100.4	i	49.6*	-1.6
COc1ccc(C2c3[nH]c4ccccc4c3C[C@H]3C(=O)N(CCCO)CC(=O)N23)c(OC)c1 (some centres not stated)	0.1	94.4	i	8.2	2.1

Screening results: PubChem, several laboratories
